≈ marks a conversion by molar mass, not a printed value. Calls of active or inactive are those of the source. The calls are words filed in the database; no cut-off is given here.
How the values were obtained:
[1] = target: Glycogen synthase kinase-3 beta (Homo sapiens, UniProt P49841); experiment: Inhibition of GSK3-beta
[2] = Solubility at pH 7.4; format: physicochemical; conditions: buffer
[3] = Plasma clearance in ovariectomized rat at 2 mg/kg, iv; format: ADME, organism-based; set-up: dose 2 mg/kg, route intravenous; conditions: female
Outline: (§1)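 Ovariectomized rats received a single intravenous dose of 2.0 mg/kg in DMSO vehicle. Plasma drug concentration-time curves gave the PK parameters.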

[4] = Metabolic stability in rat liver microsomes assessed as half life at 1 uM; format: ADME, Microsome
[5] = AUC (0 to infinity) in ovariectomized rat at 10 mg/kg, po; format: ADME, organism-based; set-up: time infinity, dose 10 mg/kg, route oral; conditions: female, plasma
Outline: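 Single oral dose in ovariectomized rats, vehicle 2% MC/0.5% Tween-80. Plasma drug concentration followed over time; AUC0-∞ taken from the plasma concentration-time curve.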

[6] = Cmax in ovariectomized rat at 10 mg/kg, po; format: ADME, organism-based; set-up: dose 10 mg/kg, route oral; conditions: female, in vivo
Outline: (§2)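 Single oral dose given to ovariectomized rats at 10 mg/kg in 2% MC/0.5% T80 vehicle. Plasma drug concentration was followed over time, and PK parameters were derived from the concentration-time curve.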

[7] = test system: Rattus norvegicus; experiment: Increase in trabecular bone formation rate in ovariectomized rat measured at 0.3 mg/kg, po once daily after 28 days; format: functional, organism-based; set-up: dose 0.3 mg/kg; conditions: Trabecula
Outline: (§3)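 Ovariectomized rats dosed orally once daily for 28 days at four dose levels; vehicle 0.5% methylcellulose/2% Tween-80. Trabecular bone formation rate in the tibia determined at end of in-life phase. Positive control hPTH given sc.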

[8] = Tmax in ovariectomized rat at 10 mg/kg, po; format: ADME, organism-based; set-up: dose 10 mg/kg, route oral; conditions: female, in vivo; outline: as §2
[9] = test system: Rattus norvegicus; experiment: Increase in trabecular bone formation rate in once daily po dosed ovariectomized rat measured after 28 days; format: functional, organism-based; conditions: Trabecula; outline: as §3
[10] = species: Mus musculus; experiment: Increase in trabecular bone formation rate in wild type mouse measured after 7 days; format: functional, organism-based; conditions: Trabecula
[11] = Membrane permeability by PAMPA; format: ADME; conditions: read-out: permeability
[12] = Volume of distribution at steady state in ovariectomized rat at 2 mg/kg, iv; format: ADME, organism-based; set-up: dose 2 mg/kg, route intravenous; conditions: female, in vivo, read-out: Vdss; outline: as §1
[13] = Half life in ovariectomized rat plasma at 10 mg/kg, po; format: ADME, organism-based; set-up: dose 10 mg/kg, route oral; conditions: female; outline: as §2
[14] = AUC (0 to infinity) in ovariectomized rat at 2 mg/kg, iv; format: ADME, organism-based; set-up: time infinity, dose 2 mg/kg, route intravenous; conditions: female, plasma
Outline: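 Single intravenous dose in ovariectomized rats, vehicle DMSO. Plasma drug concentration followed over time; AUC0-∞ taken from the plasma concentration-time curve.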

[15] = Half life in ovariectomized rat plasma at 2 mg/kg, iv; format: ADME, organism-based; set-up: dose 2 mg/kg, route intravenous; conditions: female; outline: as §1
[16] = Oral bioavailability in ovariectomized rat at 10 mg/kg; format: ADME, organism-based; conditions: female, in vivo; outline: as §2
[17] = species: Mus musculus; experiment: Increase in trabecular bone formation rate in Dkk1 knockout mouse measured after 7 days; format: functional, organism-based; conditions: Trabecula

Chain of Glycogen synthase kinase-3 beta (P49841 whole entry): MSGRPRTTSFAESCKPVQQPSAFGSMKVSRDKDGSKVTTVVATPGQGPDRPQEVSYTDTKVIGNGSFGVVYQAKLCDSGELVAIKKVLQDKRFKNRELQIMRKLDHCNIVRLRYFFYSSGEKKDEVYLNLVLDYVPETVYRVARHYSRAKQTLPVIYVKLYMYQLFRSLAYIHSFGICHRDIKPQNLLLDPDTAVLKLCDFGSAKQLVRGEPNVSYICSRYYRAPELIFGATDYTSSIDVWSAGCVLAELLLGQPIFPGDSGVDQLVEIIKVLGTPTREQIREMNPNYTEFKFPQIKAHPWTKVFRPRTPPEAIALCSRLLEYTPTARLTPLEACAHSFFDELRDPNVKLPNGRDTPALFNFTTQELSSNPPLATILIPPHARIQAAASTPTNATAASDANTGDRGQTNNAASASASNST

## Cc1ccc(-c2ccnc(N(C)c3ccc(S(N)(=O)=O)cc3)n2)s1
[1]
  IC50: 65 µM
[2]
  solubility: 15 µg/mL (≈ 41.6 µM)

## NCC1CCN(c2nccc(-c3ccc4ccccc4c3)n2)CC1
[3]
  clearance: 32 mL/min/kg
[4]
  half-life at 1 µM: > 30 min
[5]
  AUC(0-inf): 3990 ng·h/mL
[6]
  Cmax: 277 ng/mL
[7]
  Activity: Active
[8]
  Tmax: 4.7 h
[1]
  IC50: > 100 µM
[9]
  Activity: Dose-dependent effect
[2]
  solubility: 65 µg/mL (≈ 204 µM)
[10]
  Activity: Active
[11]
  Papp: 5.9 ×10⁻⁶ cm/s
[12]
  Vd: 22 L/kg
[13]
  half-life: 336 min
[14]
  AUC(0-inf): 1030 ng·h/mL
[15]
  half-life: 492 min
[16]
  bioavailability: 78%
[17]
  Activity: inactive

## CC(=O)NCC1CCN(c2nccc(-c3ccc4ccccc4c3)n2)CC1
[1]
  IC50: > 10 µM
[2]
  solubility: 1 µg/mL (≈ 2.77 µM)

## NC1CCN(c2nccc(-c3ccc4ccccc4c3)n2)CC1
[1]
  IC50: > 50 µM
[2]
  solubility: > 100 µg/mL

## NS(=O)(=O)c1ccc(Nc2nccc(-c3ccc4ccccc4c3)n2)cc1
[1]
  IC50: 0.31 µM
[2]
  solubility: < 0.1 µg/mL

## Cc1ccc(-c2ccnc(Nc3ccc(S(N)(=O)=O)cc3)n2)s1
[1]
  IC50: 0.2 µM
[2]
  solubility: 8 µg/mL (≈ 23.1 µM)

— ChEMBL document CHEMBL1156130, “(1-(4-(Naphthalen-2-yl)pyrimidin-2-yl)piperidin-4-yl)methanamine: a wingless beta-catenin agonist that increases bone formation rate” (J Med Chem, 2009)
